Source: ChEMBL document CHEMBL5705901, “Exploiting selective BCL-2 family inhibitors to dissect cell survival dependencies and define improved strategies for cancer therapy” (Sci Transl Med, 2015)

Legend:
NCI-H889 = test: Antiproliferative activity against human NCI-H889 assessed as reduction in cell viability incubated for 48 hrs by CellTiter-Glo cell vaibility assay; format: functional, cell-based; conditions: NCI-H889, 48 h
In short: (§1)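 Tumour cell lines (SCLC panel and AML panel) exposed to increasing concentrations for 48 hours, then cell viability measured. Cell-killing EC50 taken from the concentration-response.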

Kasumi 1 = test: Antiproliferative activity against human Kasumi 1 assessed as reduction in cell viability incubated for 48 hrs by CellTiter-Glo cell vaibility assay; format: functional, cell-based; conditions: Kasumi 1, 48 h; in short: as §1
[1] = target: Induced myeloid leukemia cell differentiation protein Mcl-1 (Homo sapiens, UniProt Q07820); test: Binding affinity to MCL-1 (unknown origin) assessed as dissociation constant incubated for 1 hrs by TR-FRET assay
Induced myeloid leukemia cell differentiation protein Mcl-1, sequence (Q07820 whole entry): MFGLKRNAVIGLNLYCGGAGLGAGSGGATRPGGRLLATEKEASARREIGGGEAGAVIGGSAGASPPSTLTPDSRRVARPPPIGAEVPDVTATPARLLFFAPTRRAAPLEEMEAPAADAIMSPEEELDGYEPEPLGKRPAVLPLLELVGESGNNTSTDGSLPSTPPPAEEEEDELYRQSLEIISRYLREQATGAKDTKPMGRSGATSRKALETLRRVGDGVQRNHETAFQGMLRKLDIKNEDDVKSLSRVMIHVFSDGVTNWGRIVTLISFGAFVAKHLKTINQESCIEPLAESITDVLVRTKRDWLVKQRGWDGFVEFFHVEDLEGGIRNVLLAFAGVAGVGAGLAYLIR

NCI-H1836 = test: Antiproliferative activity against human NCI-H1836 assessed as reduction in cell viability incubated for 48 hrs by CellTiter-Glo cell vaibility assay; format: functional, cell-based; conditions: NCI-H1836, 48 h; in short: as §1
OCI-AML-5 = test: Antiproliferative activity against human OCI-AML5 assessed as reduction in cell viability incubated for 48 hrs by CellTiter-Glo cell vaibility assay; format: functional, cell-based; conditions: OCI-AML-5, 48 h; in short: as §1
[2] = Antiproliferative activity against human OCI-M2 assessed as reduction in cell viability incubated for 48 hrs by CellTiter-Glo cell vaibility assay; format: functional, cell-based; conditions: OCI-M2, 48 h; in short: as §1
NCI-H69 = test: Antiproliferative activity against human NCI-H69 assessed as reduction in cell viability incubated for 48 hrs by CellTiter-Glo cell vaibility assay; format: functional, cell-based; conditions: NCI-H69, 48 h; in short: as §1
MV4-11 = test: Antiproliferative activity against human MV4-11 assessed as reduction in cell viability incubated for 48 hrs by CellTiter-Glo cell vaibility assay; format: functional, cell-based; conditions: MV4-11, 48 h; in short: as §1
[3] = Antiproliferative activity against human MOLM16 assessed as reduction in cell viability incubated for 48 hrs by CellTiter-Glo cell vaibility assay; format: functional, cell-based, MOLM-16; conditions: MOLM16, 48 h; in short: as §1
NCI-H211 = test: Antiproliferative activity against human NCI-H211 assessed as reduction in cell viability incubated for 48 hrs by CellTiter-Glo cell vaibility assay; format: functional, cell-based; conditions: NCI-H211, 48 h; in short: as §1
[4] = Antiproliferative activity against human ME-1 assessed as reduction in cell viability incubated for 48 hrs by CellTiter-Glo cell vaibility assay; format: functional, cell-based; conditions: ME-1, 48 h; in short: as §1
NCI-H1048 = test: Antiproliferative activity against human NCI-H1048 assessed as reduction in cell viability incubated for 48 hrs by CellTiter-Glo cell vaibility assay; format: functional, cell-based; conditions: NCI-H1048, 48 h; in short: as §1
NCI-H187 = test: Antiproliferative activity against human NCI-H187 assessed as reduction in cell viability incubated for 48 hrs by CellTiter-Glo cell vaibility assay; format: functional, cell-based; conditions: NCI-H187, 48 h; in short: as §1
NCI-H1417 = test: Antiproliferative activity against human NCI-H1417 assessed as reduction in cell viability incubated for 48 hrs by CellTiter-Glo cell vaibility assay; format: functional, cell-based; conditions: NCI-H1417, 48 h; in short: as §1
[5] = Antiproliferative activity against human OCI-M1 assessed as reduction in cell viability incubated for 48 hrs by CellTiter-Glo cell vaibility assay; format: functional, cell-based; conditions: OCI-M1, 48 h; in short: as §1
SET-2 = test: Antiproliferative activity against human SET2 harboring JAK2 V617F mutant assessed as reduction in cell viability incubated for 48 hrs by CellTiter-Glo cell vaibility assay; format: functional, cell-based; conditions: SET-2, 48 h; in short: as §1
NCI-H345 = test: Antiproliferative activity against human NCI-H345 assessed as reduction in cell viability incubated for 48 hrs by CellTiter-Glo cell vaibility assay; format: functional, cell-based; conditions: NCI-H345, 48 h; in short: as §1
[6] = Inhibition of granulocyte colony formation in human bone marrow cells at 0.1 to 20 uM incubated for 14 to 16 days in presence of docetaxel by light microscopic analysis; format: toxicity, cell-based; conditions: bone marrow cell, dose lower 0.1 µM, time lower 14 day, dose upper 20 µM, time upper 16 day
In short: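 Human bone marrow granulocyte colony-forming assay in semisolid medium, increasing inhibitor concentrations ± 5 nM docetaxel; colonies counted by light microscopy after 14 days; triplicate means with SD; combinations compared with docetaxel alone by Student's t test.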

THP-1 = test: Antiproliferative activity against human THP-1 assessed as reduction in cell viability incubated for 48 hrs by CellTiter-Glo cell vaibility assay; format: functional, cell-based; conditions: THP-1, 48 h; in short: as §1
[7] = Antiproliferative activity against human PL-21 assessed as reduction in cell viability incubated for 48 hrs by CellTiter-Glo cell vaibility assay; format: functional, cell-based; conditions: PL-21, 48 h; in short: as §1
HL-60 = test: Antiproliferative activity against human HL-60 assessed as reduction in cell viability incubated for 48 hrs by CellTiter-Glo cell vaibility assay; format: functional, cell-based; conditions: HL-60, 48 h; in short: as §1
SKM-1 = test: Antiproliferative activity against human SKM-1 assessed as reduction in cell viability incubated for 48 hrs by CellTiter-Glo cell vaibility assay; format: functional, cell-based; conditions: SKM-1, 48 h; in short: as §1
NCI-H446 = test: Antiproliferative activity against human NCI-H446 assessed as reduction in cell viability incubated for 48 hrs by CellTiter-Glo cell vaibility assay; format: functional, cell-based; conditions: NCI-H446, 48 h; in short: as §1
MOLM-13 = test: Antiproliferative activity against human MOLM-13 assessed as reduction in cell viability incubated for 48 hrs by CellTiter-Glo cell vaibility assay; format: functional, cell-based; conditions: MOLM-13, 48 h; in short: as §1
EOL1 = test: Antiproliferative activity against human EOL1 assessed as reduction in cell viability incubated for 48 hrs by CellTiter-Glo cell vaibility assay; format: functional, cell-based; conditions: EOL1, 48 h; in short: as §1
[8] = Inhibition of granulocyte colony formation in human bone marrow cells at 0.1 to 20 uM incubated for 14 to 16 days by light microscopic analysis; format: toxicity, cell-based; conditions: bone marrow cell, dose lower 0.1 µM, time lower 14 day, dose upper 20 µM, time upper 16 day
In short: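 Isolated human bone marrow cells cultured in semisolid medium with increasing inhibitor concentrations; granulocyte (neutrophil) colonies counted by light microscopy after 15–16 days; triplicate means with SD; Student's t test versus solvent control.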

KG-1 = test: Antiproliferative activity against human KG-1 assessed as reduction in cell viability incubated for 48 hrs by CellTiter-Glo cell vaibility assay; format: functional, cell-based; conditions: KG-1, 48 h; in short: as §1
HEL = test: Antiproliferative activity against human HEL harboring JAK2 V617F mutant assessed as reduction in cell viability incubated for 48 hrs by CellTiter-Glo cell vaibility assay; format: functional, cell-based; in short: as §1
OCI-AML-3 = test: Antiproliferative activity against human OCI-AML-3 assessed as reduction in cell viability incubated for 48 hrs by CellTiter-Glo cell vaibility assay; format: functional, cell-based; conditions: OCI-AML-3, 48 h; in short: as §1
OCI-AML2 = test: Antiproliferative activity against human OCI-AML2 assessed as reduction in cell viability incubated for 48 hrs by CellTiter-Glo cell vaibility assay; format: functional, cell-based; conditions: OCI-AML2, 48 h; in short: as §1
NOMO-1 = test: Antiproliferative activity against human NOMO-1 assessed as reduction in cell viability incubated for 48 hrs by CellTiter-Glo cell vaibility assay; format: functional, cell-based; conditions: NOMO-1, 48 h; in short: as §1
[9] = Antiproliferative activity against human NCI-H847 assessed as reduction in cell viability incubated for 48 hrs by CellTiter-Glo cell vaibility assay; format: functional, cell-based; conditions: NCI-H847, 48 h; in short: as §1
MOLT-4 = test: Antiproliferative activity against Bcl-xl dependent human MOLT-4 cells assessed as reduction in cell viability by measuring effect concentration by CellTiter-Glo reagent based assay; format: functional
SIG-M5 = test: Antiproliferative activity against human SIG-M5 assessed as reduction in cell viability incubated for 48 hrs by CellTiter-Glo cell vaibility assay; format: functional, cell-based; conditions: SIG-M5, 48 h; in short: as §1
[10] = Antiproliferative activity against human HNT-34 assessed as reduction in cell viability incubated for 48 hrs by CellTiter-Glo cell vaibility assay; format: functional, cell-based; conditions: HNT-34, 48 h; in short: as §1
GDM-1 = test: Antiproliferative activity against human GDM-1 assessed as reduction in cell viability incubated for 48 hrs by CellTiter-Glo cell vaibility assay; format: functional, cell-based; conditions: GDM-1, 48 h; in short: as §1
ML-2 = test: Antiproliferative activity against human ML-2 assessed as reduction in cell viability incubated for 48 hrs by CellTiter-Glo cell vaibility assay; format: functional, cell-based; conditions: ML-2, 48 h; in short: as §1
[11] = Antiproliferative activity against human UKE-1 harboring JAK2 V617F mutant assessed as reduction in cell viability incubated for 48 hrs by CellTiter-Glo cell vaibility assay; format: functional, cell-based; conditions: UKE1, 48 h; in short: as §1
DMS-79 = test: Antiproliferative activity against human DMS 79 assessed as reduction in cell viability incubated for 48 hrs by CellTiter-Glo cell vaibility assay; format: functional, cell-based; conditions: DMS-79, 48 h; in short: as §1

- EC50 (NCI-H889): 15 nM
- Ki [1]: > 444 nM
- EC50 (NCI-H1836): 5 µM
- EC50 (OCI-AML-5): 110 nM
- EC50 (NCI-H69): 3.86 µM
- EC50 (MV4-11): 100 nM
- EC50 (NCI-H211): 330 nM
- EC50 (NCI-H1048): 2700 nM
- EC50 (NCI-H187): 850 nM
- EC50 (NCI-H1417): 4.1 µM
- EC50 (NCI-H345): 1200 nM
- EC50 (THP-1): 820 nM
- EC50 (HL-60): 100 nM
- EC50 (SKM-1): 2530 nM
- EC50 (NCI-H446): 2400 nM
- EC50 (MOLM-13): 100 nM
- EC50 (OCI-AML-3): > 5 µM
- EC50 (OCI-AML2): 100 nM
- EC50 (MOLT-4): > 5 µM
SMILES: CC1(C)CCC(CN2CCN(c3ccc(C(=O)NS(=O)(=O)c4ccc(NCC5CCOCC5)c([N+](=O)[O-])c4)c(Oc4cnc5[nH]ccc5c4)c3)CC2)=C(c2ccc(Cl)cc2)C1 [VENETOCLAX]
- EC50 (Kasumi 1): 1000 nM
- EC50 [2]: 4.05 µM
- EC50 [3]: 40 nM
- EC50 [4]: > 5 µM
- EC50 [5]: > 5 µM
- EC50 (SET-2): 3.33 µM
- Activity [6]: Toxic
- EC50 [7]: 1810 nM
- EC50 (EOL1): 100 nM
- Activity [8]: Toxic
- EC50 (KG-1): 1200 nM
- EC50 (HEL): 3.37 µM
- EC50 (NOMO-1): > 5 µM
- EC50 [9]: 3.9 µM
- EC50 (SIG-M5): 100 nM
- EC50 [10]: 1700 nM
- EC50 (GDM-1): 100 nM
- EC50 (ML-2): 100 nM
- EC50 [11]: 3.06 µM
- EC50 (DMS-79): 4.62 µM
